The text below walks through data of ChEMBL document CHEMBL1143616, “Potent and selective Aurora inhibitors identified by the expansion of a novel scaffold for protein kinase inhibition” (J Med Chem, 2005).

The test system of one test is HL-60. The experiment in a line: Antiproliferation activity against human HL-60 cell line.
Another test relates to A2780. Kind of test: cells. The conditions noted are these: Homo sapiens.
Test [1] deals with T1, Aurora kinase C (Homo sapiens, UniProt Q9UQB9).
T1 sequence (Q9UQB9 whole entry): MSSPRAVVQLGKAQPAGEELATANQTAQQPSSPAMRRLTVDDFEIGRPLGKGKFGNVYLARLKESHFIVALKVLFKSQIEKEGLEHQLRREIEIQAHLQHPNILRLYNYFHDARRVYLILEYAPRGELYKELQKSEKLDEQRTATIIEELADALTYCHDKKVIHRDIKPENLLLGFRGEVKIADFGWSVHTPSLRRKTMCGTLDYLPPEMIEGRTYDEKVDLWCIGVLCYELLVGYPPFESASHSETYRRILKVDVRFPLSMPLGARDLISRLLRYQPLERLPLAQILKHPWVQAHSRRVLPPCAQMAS
The experiment in a line: Inhibitory activity against Aurora kinase C.

For another test, the system named is HeLa. Kind of test: Antiproliferation activity against HeLa cell line. The note with it: Homo sapiens.
In the next test the test system is HCT-116. Kind of test: Antiproliferation activity against human colon cancer cell line (HCT116). The class given is functional, cell-based. An outline of the steps:
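HCT-116 cells seeded at 5000 cells/cm² in F12 with 10% FCS, 2 mM L-glutamine and penicillin/streptomycin, 37 °C, 5% CO₂. Next day, dilutions from a 10 mM DMSO stock were added to duplicate wells. After 72 h, cells were trypsinized and counted on a Multisizer 3 counter. Counts were expressed as % of untreated control wells, and IC50 was taken from a sigmoidal fit.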

Test [2] addresses T2, Aurora kinase B (Homo sapiens, UniProt Q96GD4). Kind of test: Inhibitory activity against Aurora kinase B.
Test [3] addresses T2, Aurora kinase B. Kind of test: Inhibition of Aurora kinase B.
The test system of the next test is HT-29. The experiment in a line: Antiproliferation activity against HT-29 cell line (HT-29). The note with it: Homo sapiens.
Test [4] concerns the target T1, Aurora kinase C. The experiment in a line: Inhibition of Aurora kinase C.
A further test deals with T3, Aurora kinase A (Homo sapiens, UniProt O14965).
T3 sequence (O14965 whole entry): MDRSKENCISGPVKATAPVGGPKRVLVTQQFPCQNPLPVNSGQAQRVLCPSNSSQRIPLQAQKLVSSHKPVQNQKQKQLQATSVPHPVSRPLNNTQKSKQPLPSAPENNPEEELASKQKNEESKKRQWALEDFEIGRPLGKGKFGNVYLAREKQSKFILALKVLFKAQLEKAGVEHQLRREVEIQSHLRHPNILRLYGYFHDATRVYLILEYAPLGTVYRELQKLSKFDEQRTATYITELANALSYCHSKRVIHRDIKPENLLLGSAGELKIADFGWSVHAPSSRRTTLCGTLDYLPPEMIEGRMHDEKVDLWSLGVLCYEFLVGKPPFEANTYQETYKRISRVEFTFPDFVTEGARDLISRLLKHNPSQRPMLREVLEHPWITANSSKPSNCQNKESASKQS
The experiment in a line: Inhibition of Aurora kinase A. An outline of the steps:
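GST-fused Aurora-A was made in insect cells and purified by GST affinity and gel filtration. Compounds were tested as 3-fold dilutions from 10 to 0.0005 µM. Reactions were stopped with EDTA and excess ATP, and substrate phosphorylation was read by streptavidin SPA bead counting.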

As a reminder, the IC50 is the concentration that gives 50% inhibition. A lower IC50 goes with inhibition by little substance.

T2 sequence (Q96GD4 whole entry): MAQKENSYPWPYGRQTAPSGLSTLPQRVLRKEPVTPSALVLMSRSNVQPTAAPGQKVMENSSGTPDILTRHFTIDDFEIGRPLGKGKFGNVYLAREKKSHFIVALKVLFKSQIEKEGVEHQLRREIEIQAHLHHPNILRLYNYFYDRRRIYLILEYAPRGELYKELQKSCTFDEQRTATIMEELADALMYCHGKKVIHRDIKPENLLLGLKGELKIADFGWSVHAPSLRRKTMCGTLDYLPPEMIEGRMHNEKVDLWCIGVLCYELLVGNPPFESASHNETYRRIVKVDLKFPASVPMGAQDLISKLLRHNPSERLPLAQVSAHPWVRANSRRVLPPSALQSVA

On to `CCc1cccc(CC)c1NC(=O)N1Cc2n[nH]c(NC(=O)c3ccc(N4CCN(C)CC4)cc3)c2C1` [PHA-680632], for which the half-inhibitory concentration (IC50) with HL-60 was 130 nM; with A2780, 110 nM; against Aurora kinase C [1], 120 nM; with HeLa, 410 nM; in the test on HCT-116, 45 nM; at Aurora kinase B [2], 135 nM. For the same compound, the IC50 amounted to 135 nM against Aurora kinase B [3], 80 nM with HT-29 and 120 nM at Aurora kinase C [4].

`CC(C)(C)c1ccc(C(=O)Nc2[nH]nc3c2CN(C(=O)Cc2ccsc2)C3)cc1`: the figures for the 50% inhibitory concentration (IC50) against Aurora kinase A and in the test on HCT-116 were 5 nM and 2000 nM, respectively.

In the case of `CN1CCN(c2ccc(C(=O)Nc3n[nH]c4c3CN(C(=O)c3ccco3)C4)cc2)CC1`, the values for the IC50 against Aurora kinase A and with HCT-116 were 160 nM and 900 nM, respectively.

As for `CC(C)(C)c1ccc(C(=O)Nc2n[nH]c3c2CN(C(=O)Cc2ccccc2)C3)cc1`, the IC50 against Aurora kinase A came to 130 nM; with HCT-116, 3000 nM.

For `CCc1cccc(CC)c1NC(=O)N1Cc2n[nH]c(NC(=O)c3ccc(C(C)(C)C)cc3)c2C1`, the concentration for half-maximal inhibition (IC50) came out at 100 nM against Aurora kinase A and 2200 nM with HCT-116.

For the compound `CC(C)(C)c1ccc(C(=O)Nc2n[nH]c3c2CN(C(=O)c2ccco2)C3)cc1`, the concentration for half-maximal inhibition (IC50) worked out at 41 nM on Aurora kinase A and 2100 nM with HCT-116.

For `CN1CCN(c2ccc(C(=O)Nc3[nH]nc4c3CN(C(=O)Cc3ccsc3)C4)cc2)CC1`, the IC50 on Aurora kinase A worked out at 65 nM; in the test with HCT-116, 570 nM.
